zVAD death inh: L929 zVAD cell death inhibition | 220,000 tested, 0.38% active | AID 1377 | viability rescue, % at 10 µM | L929 zVAD necroptosis rescue, ATP luminescence, 24 h; with zVAD 60 µM;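 active = activation, scaled between plate controls, above about 75%, limit read from the data; inactive = activation under that limit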
TNF death inh: blocks TNF-alpha induced death of Jurkat FADD-/- cells; Jurkat FADD-/- TNF necroptosis rescue, ATP luminescence, 24 h; 0 = TNF only, 100 = no-TNF cells; activation (protection from cell death), % at 10 µM; 220,000 tested, 0.068% active;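 active = activation, meaning protection from cell death, of at least 50% relative to plate controls; inactive = activation below 50%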;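 also: necroptosis triggered by 40 ng/mL TNF-alpha added together with compound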
Dynein cargo inh: blocks dynein driven cargo transport along microtubules; z-score, hits read low; 3617.4 mouse cells, GR-EGFP nuclear translocation imaging; test concentration mostly 20 µM; stimulated with dexamethasone, 1 µM; active compounds read low; 220,000 tested, 0.47% active;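 active = plate z-score of nuclear minus cytoplasmic receptor signal below a set negative limit, without overly bright fluorescence or cell loss, cut at about -3.5 in these data, passing the limit was not always enough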;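 also: z-score of nuclear minus cytoplasmic ring GR-EGFP intensity difference per well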
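Buffer or medium: tet-free, stripped-serum medium; reagent: dexamethasone at 1.0 µM final, 30 min; incubation: 48 h induction, 1 h compound, 30 min dex at 37 °C; measured by: formaldehyde fixation, Hoechst nuclear stain, 10x automated fluorescence imaging; read-out: nuclear-to-cytoplasmic GR-EGFP distribution per well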
S1P4 antagonist: antagonists of human S1P4 receptor; O95977; S1P4-expressing cells, antagonist mode, reporter read-out; inhibition, % at 4.98 µM; 220,000 tested, 0.26% active; in the data active = inhibition above about 29%
Tb hexokinase: blocks Trypanosoma brucei hexokinase 1 activity; AID 1430; recombinant TbHK1, G6PDH-coupled NADH A340; 220,000 tested, 0.11% active; inhibition, % at 10 µM;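 active = inhibition of 50% or more in the single-dose primary screen; inactive = inhibition below 50%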
S1P4 agonist: agonists of human S1P4 receptor; activation, % at 4.98 µM; O95977; 220,000 tested, 0.35% active; S1P4-expressing cell line, agonist reporter assay; in the data active = activation above about 11%
S1P4 antag cf: human S1P4 antagonism, confirmation | shares compounds with S1P4 antagonist | S1P4-expressing cell line, antagonist mode, reporter read-out | inhibition, % at 4.98 µM | 520 tested, 71% active; in the data active = inhibition above about 30%
S1P1 antagonist: blocks human S1P1, counter-screen for S1P4 antagonists | AID 1564 | 520 tested, 37% active | inhibition, % at 4.98 µM | cell-based S1P1 antagonist counterscreen, inhibition | shares compounds with S1P4 antagonist; in the data active = inhibition above about 40%;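 also: receptor stimulated with S1P near its EC80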
Target sequence (P21453 whole entry, looked up): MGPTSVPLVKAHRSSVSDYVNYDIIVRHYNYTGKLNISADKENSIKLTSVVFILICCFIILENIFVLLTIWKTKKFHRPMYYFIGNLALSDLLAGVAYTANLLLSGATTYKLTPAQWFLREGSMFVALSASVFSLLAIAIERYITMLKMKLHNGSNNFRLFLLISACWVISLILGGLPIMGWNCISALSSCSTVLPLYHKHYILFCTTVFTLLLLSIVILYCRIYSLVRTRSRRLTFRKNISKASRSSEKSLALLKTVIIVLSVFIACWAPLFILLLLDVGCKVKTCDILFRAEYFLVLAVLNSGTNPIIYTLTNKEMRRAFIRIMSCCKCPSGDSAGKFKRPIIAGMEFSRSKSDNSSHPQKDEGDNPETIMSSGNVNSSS
A number is an active result; . = inactive; / = no result shown. An excerpt weighted towards active compounds, which were near 1.5% of everything screened.

SMILES	zVAD death inh	TNF death inh	Dynein cargo inh	S1P4 antagonist	Tb hexokinase	S1P4 agonist	S1P4 antag cf	S1P1 antagonist
COC(=O)COc1ccc(S(=O)(=O)N2CCN(c3ccccc3F)CC2)cc1	.	.	.	29	.	.	.	.
O=C(Nc1cccc(-c2nc3ccccc3s2)c1)c1cc(-n2cnnc2)ccc1Cl	.	.	.	31	.	.	.	.
Cc1ccc(-c2nc(NC(=O)c3nn(C)cc3[N+](=O)[O-])sc2C)cc1C	.	.	.	87	.	.	115	.
C=CCNC(=O)c1ccc(OC2CCN(S(=O)(=O)N(C)C)CC2)cc1	.	.	.	.	.	.	/	/
CCN(CC)C(=O)CN(c1cccc(Br)c1)S(C)(=O)=O	.	.	.	29.6	.	.	.	.
Cc1cc(C)n(-c2cc(N3CCN(S(=O)(=O)c4ccc(Cl)cc4)CC3)ccc2[N+](=O)[O-])n1	.	.	.	60	.	.	.	.
CCN(CC)S(=O)(=O)c1ccc(N2CCOCC2)c(NC(=S)NC(=O)c2ccco2)c1	.	.	.	.	.	.	/	/
O=c1nc(N/N=C/c2c[nH]c3ccccc23)cn[nH]1	.	.	.	.	.	.	/	/
COC(=O)COc1ccc(S(=O)(=O)N2CCN(c3ccccc3)CC2)cc1	.	.	.	.	.	.	/	/
Cc1c(C(=O)c2ccccc2)c(=O)n(C)c(=O)n1C	.	.	.	.	.	.	/	/
O=[N+]([O-])c1cnc(Sc2ccncn2)s1	.	.	-5.1	35	.	.	116	112
Cc1ccc2c(c1)c1ncnc(N3CCOCC3)c1n2C	.	.	.	.	.	.	/	/
Cc1cc[n+](C(C)C(=O)c2ccc(-c3ccccc3)cc2)cc1 (configuration not stated)	.	.	.	.	.	.	/	/
Cn1c(-c2c(N)n(CCCc3ccccc3)c3nc4ccccc4nc23)nc2ccccc21	.	.	.	37.0	.	.	83.4	105.9
O=C(COc1ccc([N+](=O)[O-])cc1)Nc1ccc(C(=O)Nc2ccccc2C(=O)O)cc1	.	.	.	.	.	.	/	/
CCOc1ccc2nc(NC(=O)CN3CCOCC3)sc2c1	.	.	.	.	.	.	/	/
CS(=O)(=O)c1ncc(Cl)c(C(=O)Nc2ccc(N3CCOCC3)cc2)n1	.	.	.	31	.	.	98	81
O=c1c(Br)c(Br)cnn1-c1ccccc1	.	.	-5.8	112	.	.	121	48
CN1/C(=C/C(=O)c2nc(S(C)(=O)=O)ncc2Cl)C(C)(C)c2ccccc21	.	.	.	65	.	.	111	.
COc1ccccc1N(CC(=O)N/N=C/c1ccc(C(=O)O)cc1)S(=O)(=O)c1ccc(C)cc1	.	.	.	.	.	.	/	/
COc1ccc(CCNC(=O)C2CCN(Cc3nc(-c4cccc(Cl)c4)oc3C)CC2)cc1OC	.	.	.	30	.	.	.	.
COC(CNC(=O)c1ccc2c(c1)ncn2-c1ccc(F)cc1F)OC	.	.	.	.	.	.	/	/
Nc1nc(C(F)(F)F)c(Br)c(=O)n1N	.	.	.	.	.	.	/	/
CSc1ccccc1NC(=O)C(=O)c1c[nH]c2ccccc12	.	.	.	45.3	.	.	.	46.9
Cc1ncc(CN2CCCC(CCC(=O)NCc3ccc(F)c(F)c3)C2)s1 (configuration not stated)	.	.	.	.	.	.	/	/
NNS(=O)(=O)c1ccc(Sc2ccccn2)c([N+](=O)[O-])c1	.	.	.	.	.	.	/	/
O=C1/C(=C/Nc2ccc3c(c2)OCO3)CCc2ccccc21	.	.	.	30.7	.	.	.	74.2
CNS(=O)(=O)c1ccc2c(c1)oc(=O)c1cc(S(=O)(=O)NC)ccc12	.	.	.	.	.	.	/	/
COCCOC(=O)C1=C(C)N=C2SCCC(=O)N2C1c1ccc(OC(=O)c2ccco2)cc1 (configuration not stated)	.	.	.	35	.	.	54	52
O=C(C=C=Nc1ccccc1)C(=O)N=C=Cc1ccccc1	.	.	.	42	.	.	106	.
